# Test results: ChEMBL document CHEMBL1131177, “A novel class of orally active non-peptide bradykinin B2 receptor antagonists. 4. Discovery of novel frameworks mimicking the active conformation” (J Med Chem, 1998)
# What was measured:
# [1] = target: T1, B2 bradykinin receptor (Cavia porcellus, UniProt O70526); experiment: Inhibition of the specific binding of [3H]BK to Bradykinin receptor B2 in guinea pig ileum membrane preparations; assay type: cell membranes
# T1 sequence (O70526 whole entry): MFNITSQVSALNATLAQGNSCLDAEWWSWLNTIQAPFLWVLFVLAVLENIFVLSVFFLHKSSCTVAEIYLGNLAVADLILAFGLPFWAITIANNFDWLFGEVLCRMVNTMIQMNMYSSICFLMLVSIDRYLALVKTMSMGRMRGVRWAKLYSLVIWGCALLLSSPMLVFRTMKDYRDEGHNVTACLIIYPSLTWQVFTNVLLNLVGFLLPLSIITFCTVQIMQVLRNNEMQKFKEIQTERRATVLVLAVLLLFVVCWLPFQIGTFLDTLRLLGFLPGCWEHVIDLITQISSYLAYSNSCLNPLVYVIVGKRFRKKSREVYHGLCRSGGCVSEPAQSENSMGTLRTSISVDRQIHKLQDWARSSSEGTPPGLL
# Method in brief: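 Male Hartley guinea pig ileum membranes (100000g pellet) at 0.2 mg protein/mL in pH 6.8 TES buffer with phenanthroline, bacitracin, DTT, captopril, BSA. Incubated with 0.06 nM [3H]BK plus varying compound concentrations, 60 min, room temperature. Filtration harvest, scintillation counting. Nonspecific binding defined with 1 µM unlabeled BK. IC50 as mean of at least three determinations.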
# [2] = target: T2, B2 bradykinin receptor (Homo sapiens, UniProt P30411); experiment: Inhibition of the specific binding of [3H]BK to human recombinant Bradykinin receptor B2 expressed in CHO cells.; assay type: cell-based
# T2 sequence (P30411 whole entry): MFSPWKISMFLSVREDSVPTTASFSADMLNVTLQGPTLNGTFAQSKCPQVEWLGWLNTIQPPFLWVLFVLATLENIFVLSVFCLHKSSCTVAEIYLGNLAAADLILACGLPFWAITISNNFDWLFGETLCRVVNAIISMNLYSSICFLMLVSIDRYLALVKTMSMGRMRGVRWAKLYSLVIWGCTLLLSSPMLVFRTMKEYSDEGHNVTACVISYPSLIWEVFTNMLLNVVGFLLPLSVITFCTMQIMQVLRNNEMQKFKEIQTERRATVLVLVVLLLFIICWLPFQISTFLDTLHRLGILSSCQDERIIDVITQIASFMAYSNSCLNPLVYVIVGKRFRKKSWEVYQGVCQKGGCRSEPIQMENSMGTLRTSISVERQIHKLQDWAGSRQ
# Method in brief: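 Intact CHO (dhfr-) cells stably expressing human B2, seeded at 3.0 × 10^4 cells/well and cultured 1 day. Incubated with 1.0 nM [3H]BK and compound, 2 h at 4 °C, in HEPES/N-methyl-D-glucamine buffer pH 7.2 with bacitracin, enalaprilat, BSA. Cells solubilized in SDS/NaOH for scintillation counting. Nonspecific binding defined with 1 µM BK. Run three times.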
# [3] = test system: Cavia porcellus; experiment: Antagonistic activity in inhibiting BK-induced bronchoconstriction in guinea pigs by oral administration at 1 mg/kg dose.; assay type: functional
# Method in brief: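 Male Hartley guinea pigs (470-750 g), fasted overnight, anesthetized with pentobarbital 30 mg/kg ip, ventilated 10 mL/kg at 60 breaths/min; alcuronium 0.5 mg/kg iv, propranolol 10 mg/kg sc. BK 5 µg/kg iv; peak rise in insufflation pressure (modified Konzett–Rössler). Compound in 0.5% methylcellulose given via esophageal cannula; BK repeated 30 min later. % inhibition vs vehicle group; n = 3-4/dose.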
Compound,IC50 [1],IC50 [2],inhibition in vivo at 1 mg/kg [3]
CNC(=O)c1ccc(/C=C/C(=O)Nc2cccc(-c3ccc(C)c(COc4cccc5ccc(C)nc45)c3C)c2)cc1,94 nM,> 10000 nM,–
CNC(=O)c1ccc(/C=C/C(=O)NCC(=O)N(C)c2ccc(Cl)c(COc3cccc4ccc(C)nc34)c2)cc1,5.1 nM,110 nM,–
CNC(=O)c1ccc(/C=C/C(=O)NCC=Cc2ccc(Cl)c(COc3cccc4ccc(C)nc34)c2Cl)cc1,220 nM,710 nM,–
CC(=O)Nc1ccc(/C=C/C(=O)NCC(=O)Nc2ccc(Cl)c(COc3cccc4ccc(C)nc34)c2Cl)cn1,280 nM,4200 nM,–
CNC(=O)c1ccc(/C=C/C(=O)NC/C=C\c2ccc(Cl)c(COc3cccc4ccc(C)nc34)c2Cl)cc1,17 nM,14 nM,–
CNC(=O)c1ccc(/C=C/C(=O)NCC(=O)N(C)c2cccc(COc3cccc4ccc(C)nc34)c2C)cc1,17 nM,150 nM,–
CNC(=O)c1ccc(/C=C/C(=O)NCC(=O)N(C)c2ccc(OC)c(COc3cccc4ccc(C)nc34)c2OC)cc1,17 nM,210 nM,–

# Stronger by IC50 [2], values ahead:
IC50 [1],IC50 [2],Compound,inhibition in vivo at 1 mg/kg [3]
2.8 nM,5.8 nM,CNC(=O)c1ccc(/C=C/C(=O)NCc2sccc2-c2ccc(C)c(COc3cccc4ccc(C)nc34)c2C)cc1,–
–,2.6 nM,CNC(=O)c1ccc(/C=C/C(=O)NCc2ccccc2-c2ccc(C)c(COc3cccc4ccc(C)nc34)c2C)cc1,–
0.76 nM,0.51 nM,Cc1ccc2cccc(OCc3c(Cl)ccc(N(C)C(=O)CNC(=O)/C=C/c4ccc(/C=C/c5ccncc5)nc4)c3Cl)c2n1,87.3%
0.55 nM,3.2 nM,Cc1ccc2cccc(OCc3c(Cl)ccc(N(C)C(=O)CNC(=O)/C=C/c4ccc(N5CCCC5=O)cc4)c3Cl)c2n1,85.3%
0.58 nM,0.41 nM,Cc1ccc2cccc(OCc3c(Cl)ccc(-n4cccc4CNC(=O)/C=C/c4ccc(N5CCCC5=O)cc4)c3Cl)c2n1,36%
0.64 nM,0.26 nM,CNC(=O)c1ccc(/C=C/C(=O)NCc2cccn2-c2ccc(Cl)c(COc3cccc4ccc(C)nc34)c2Cl)cc1,67.9%
0.56 nM,0.37 nM,CC(=O)Nc1ccc(/C=C/C(=O)NCc2cccn2-c2ccc(Cl)c(COc3cccc4ccc(C)nc34)c2Cl)cn1,82.1%
